In ChEMBL document CHEMBL1153403, “Design, synthesis, and evaluation of novel fluoroquinolone-aminoglycoside hybrid antibiotics” (J Med Chem, 2009):
Values after ≈ are worked out from the molar mass of the structure shown.

Columns and labels:
Type in all cases: functional
Escherichia coli [1] = experiment: Antibacterial activity against Escherichia coli R477-100 by double-microdilution method
Escherichia coli [2] = experiment: Antibacterial activity against Escherichia coli ATCC 25922 by double-microdilution method
Escherichia coli [3] = experiment: Antibacterial activity against kanamycin-resistant Escherichia coli AG100B expressing aminoglycosides resistant APH(3')-1 enzyme by double-microdilution method
Escherichia coli [4] = experiment: Antibacterial activity against kanamycin-resistant Escherichia coli AG100A expressing aminoglycosides resistant APH(3')-1 enzyme by double-microdilution method
Bacillus subtilis = experiment: Antibacterial activity against aminoglycosides-susceptible Bacillus subtilis ATCC 6633 by double-microdilution method
Staphylococcus aureus = experiment: Antibacterial activity against methicillin-resistant Staphylococcus aureus ATCC 43300 by double-microdilution method
Escherichia coli [5] = experiment: Antibacterial activity against Escherichia coli XL1-blue by double-microdilution method
Escherichia coli [6] = experiment: Antibacterial activity against aminoglycosides-resistant Escherichia coli XL1-blue harboring pSF815 expressing AAC(6')-APH(2'') enzyme by double-microdilution method
Escherichia coli [7] = experiment: Resistance index, MIC for aminoglycosides-resistant Escherichia coli XL1-blue harboring pSF815 expressing AAC(6')-APH(2'') enzyme to MIC for Escherichia coli XL1-blue
Summary of the method: (§1)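 Ratio of MIC on the plasmid-bearing resistant strain to MIC on its background strain (pETSACG1 vs BL21; pET9d or pSF815 vs XL1 blue). MICs by NCCLS double microdilution from starting concentrations of 384 and 1.5 µg/mL, in duplicate, two to four experiments.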

Escherichia coli [8] = experiment: Antibacterial activity against aminoglycosides-resistant Escherichia coli XL1-blue harboring pET9d expressing APH(3')-1a enzyme by double-microdilution method
Escherichia coli [9] = experiment: Resistance index, MIC for aminoglycosides-resistant Escherichia coli XL1-blue harboring pET9d expressing APH(3')-1a enzyme to MIC for Escherichia coli XL1-blue; summary of the method: as §1
Escherichia coli [10] = experiment: Antibacterial activity against Escherichia coli BL21 by double-microdilution method
Escherichia coli [11] = experiment: Antibacterial activity against aminoglycosides-resistant Escherichia coli BL21 harboring pETSACG1 expressing APH(3')-3a enzyme by double-microdilution method
Escherichia coli [12] = experiment: Resistance index, MIC for aminoglycosides-resistant Escherichia coli BL21 harboring pETSACG1 expressing APH(3')-3a enzyme to MIC for Escherichia coli BL21; summary of the method: as §1

SMILES | MIC (Escherichia coli [1]) [mg/L] | MIC (Escherichia coli [2]) [mg/L] | MIC (Escherichia coli [3]) [mg/L] | MIC (Escherichia coli [4]) [mg/L] | MIC (Bacillus subtilis) [mg/L] | MIC (Staphylococcus aureus) [mg/L] | MIC (Escherichia coli [5]) [mg/L] | MIC (Escherichia coli [6]) [mg/L] | Ratio (Escherichia coli [7]) | MIC (Escherichia coli [8]) [mg/L] | Ratio (Escherichia coli [9]) | MIC (Escherichia coli [10]) [mg/L] | MIC (Escherichia coli [11]) [mg/L] | Ratio (Escherichia coli [12])
NC[C@@H]1O[C@H](O[C@H]2[C@@H](O)[C@H](O[C@@H]3[C@@H](O)[C@H](N)C[C@H](N)[C@H]3O[C@H]3O[C@H](CN)[C@@H](O)[C@H](O)[C@H]3N)O[C@@H]2C(=O)Nc2ccc(-c3cn(CCCCCCN4CCN(c5cc6c(cc5F)c(=O)c(C(=O)O)cn6C5CC5)CC4)nn3)cc2)[C@H](N)[C@@H](O)[C@@H]1O | 6 (≈ 5.07 µM) | 6 (≈ 5.07 µM) | 12 (≈ 10.1 µM) | 1.5 (≈ 1.27 µM) | 12 (≈ 10.1 µM) | 48 (≈ 40.5 µM) |  |  |  |  |  |  |  | 
NC[C@@H]1O[C@H](O[C@H]2[C@@H](O)[C@H](O[C@@H]3[C@@H](O)[C@H](N)C[C@H](N)[C@H]3O[C@H]3O[C@H](CN)[C@@H](O)[C@H](O)[C@H]3N)O[C@@H]2C(=O)NCc2cn(CCCN3CCN(c4cc5c(cc4F)c(=O)c(C(=O)O)cn5C4CC4)CC3)nn2)[C@H](N)[C@@H](O)[C@@H]1O | 12 (≈ 11.1 µM) | 6 (≈ 5.55 µM) | 12 (≈ 11.1 µM) | 1.5 (≈ 1.39 µM) | 6 (≈ 5.55 µM) | 48 (≈ 44.4 µM) |  |  |  |  |  |  |  | 
NC[C@@H]1O[C@H](O[C@H]2[C@@H](O)[C@H](O[C@@H]3[C@@H](O)[C@H](N)C[C@H](N)[C@H]3O[C@H]3O[C@H](CN)[C@@H](O)[C@H](O)[C@H]3N)O[C@@H]2C(=O)Nc2ccc(-c3cn(CCOCCN4CCN(c5cc6c(cc5F)c(=O)c(C(=O)O)cn6C5CC5)CC4)nn3)cc2)[C@H](N)[C@@H](O)[C@@H]1O | 24 (≈ 20.5 µM) | 12 (≈ 10.2 µM) | 12 (≈ 10.2 µM) | 1.5 (≈ 1.28 µM) | 12 (≈ 10.2 µM) | 24 (≈ 20.5 µM) |  |  |  |  |  |  |  | 
NC[C@@H]1O[C@H](O[C@H]2[C@@H](O)[C@H](O[C@@H]3[C@@H](O)[C@H](N)C[C@H](N)[C@H]3O[C@H]3O[C@H](CN)[C@@H](O)[C@H](O)[C@H]3N)O[C@@H]2C(=O)NCc2cn(Cc3ccc(CN4CCN(c5cc6c(cc5F)c(=O)c(C(=O)O)cn6C5CC5)CC4)cc3)nn2)[C@H](N)[C@@H](O)[C@@H]1O | 6 (≈ 5.25 µM) | 6 (≈ 5.25 µM) | 12 (≈ 10.5 µM) | 1.5 (≈ 1.31 µM) | 3 (≈ 2.63 µM) | 3 (≈ 2.63 µM) | 6 (≈ 5.25 µM) | 6 (≈ 5.25 µM) | 1 | 6 (≈ 5.25 µM) | 1 | 0.4 (≈ 0.35 µM) | 0.4 (≈ 0.35 µM) | 1
NC[C@@H]1O[C@H](O[C@H]2[C@@H](O)[C@H](O[C@@H]3[C@@H](O)[C@H](N)C[C@H](N)[C@H]3O[C@H]3O[C@H](CN)[C@@H](O)[C@H](O)[C@H]3N)O[C@@H]2C(=O)NCc2cn(CCN3CCN(c4cc5c(cc4F)c(=O)c(C(=O)O)cn5C4CC4)CC3)nn2)[C@H](N)[C@@H](O)[C@@H]1O | 12 (≈ 11.3 µM) | 6 (≈ 5.63 µM) | 12 (≈ 11.3 µM) | 1.5 (≈ 1.41 µM) | 3 (≈ 2.81 µM) | 24 (≈ 22.5 µM) |  |  |  |  |  |  |  | 
NC[C@@H]1O[C@H](O[C@H]2[C@@H](O)[C@H](O[C@@H]3[C@@H](O)[C@H](N)C[C@H](N)[C@H]3O[C@H]3O[C@H](CN)[C@@H](O)[C@H](O)[C@H]3N)O[C@@H]2C(=O)Nc2ccc(-c3cn(CCCCCN4CCN(c5cc6c(cc5F)c(=O)c(C(=O)O)cn6C5CC5)CC4)nn3)cc2)[C@H](N)[C@@H](O)[C@@H]1O | 12 (≈ 10.3 µM) | 6 (≈ 5.13 µM) | 24 (≈ 20.5 µM) | 1.5 (≈ 1.28 µM) | 12 (≈ 10.3 µM) | 48 (≈ 41 µM) |  |  |  |  |  |  |  | 
NC[C@@H]1O[C@H](O[C@H]2[C@@H](O)[C@H](O[C@@H]3[C@@H](O)[C@H](N)C[C@H](N)[C@H]3O[C@H]3O[C@H](CN)[C@@H](O)[C@H](O)[C@H]3N)O[C@@H]2C(=O)Nc2ccc(-c3cn(CCCCN4CCN(c5cc6c(cc5F)c(=O)c(C(=O)O)cn6C5CC5)CC4)nn3)cc2)[C@H](N)[C@@H](O)[C@@H]1O | 12 (≈ 10.4 µM) | 6 (≈ 5.19 µM) | 24 (≈ 20.8 µM) | 1.5 (≈ 1.3 µM) | 6 (≈ 5.19 µM) | 24 (≈ 20.8 µM) |  |  |  |  |  |  |  | 
